Experimental findings from ChEMBL document CHEMBL3785089, “Design and Synthesis of Irreversible Analogues of Bardoxolone Methyl for the Identification of Pharmacologically Relevant Targets and Interaction Sites” (J Med Chem, 2016) are described below.

Calls of active or inactive are those of the source. The calls are words filed in the database; no cut-off is given here.

The target of experiment [1] is Glutathione S-transferase P (Homo sapiens) (UniProt P09211). Kind of experiment: Binding affinity to recombinant human poly His-tagged GSTP1 expressed in Escherichia coli assessed as chemical modification at Cys-47 at 10:1 compound:protein molar ratio after 1 hr by LC-MS/MS analysis. In a few lines:
(§1)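 Recombinant His-tagged protein (human GSTP1 or mouse Keap1) purified by nickel affinity and incubated on-bead with the stated molar excess of compound for up to 24 h, pH 8.4, 37 °C. Free cysteines capped with 55 mM iodoacetamide for 15 min, trypsin digest overnight at 37 °C, LC-MS/MS detection of adduct mass shifts on peptide y/b ions.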

The target of experiment [2] is Kelch-like ECH-associated protein 1 (Mus musculus) (UniProt Q9Z2X8). Kind of experiment: Binding affinity to recombinant mouse poly His-tagged Keap1 expressed in Escherichia coli assessed as chemical modification of Cys-257 residue incubated up to 24 hrs by LC-MS/MS analysis. Put shortly: as §1
Kelch-like ECH-associated protein 1 (Mus musculus), sequence (Q9Z2X8 whole entry): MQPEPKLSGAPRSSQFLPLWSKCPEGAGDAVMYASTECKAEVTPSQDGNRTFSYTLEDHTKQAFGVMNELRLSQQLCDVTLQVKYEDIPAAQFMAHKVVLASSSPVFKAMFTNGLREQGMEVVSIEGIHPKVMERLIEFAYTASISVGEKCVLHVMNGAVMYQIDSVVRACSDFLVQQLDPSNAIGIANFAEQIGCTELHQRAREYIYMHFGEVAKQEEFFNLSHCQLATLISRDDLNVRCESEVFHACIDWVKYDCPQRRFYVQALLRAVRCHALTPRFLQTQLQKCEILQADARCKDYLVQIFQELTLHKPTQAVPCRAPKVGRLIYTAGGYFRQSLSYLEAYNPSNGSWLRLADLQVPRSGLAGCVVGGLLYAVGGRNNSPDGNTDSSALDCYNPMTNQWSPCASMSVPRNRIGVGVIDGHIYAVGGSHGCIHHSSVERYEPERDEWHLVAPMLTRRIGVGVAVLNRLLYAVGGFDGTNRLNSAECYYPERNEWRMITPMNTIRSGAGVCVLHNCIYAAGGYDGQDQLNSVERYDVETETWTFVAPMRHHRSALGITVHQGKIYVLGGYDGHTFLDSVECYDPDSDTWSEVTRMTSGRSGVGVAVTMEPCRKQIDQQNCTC
Experiment [3] shares this target. Kind of experiment: Binding affinity to recombinant mouse poly His-tagged Keap1 expressed in Escherichia coli assessed as chemical modification of Cys-434 residue incubated up to 24 hrs by LC-MS/MS analysis. Put shortly: as §1
In experiment [4] the target is T1, Nuclear factor erythroid 2-related factor 2 (Rattus norvegicus) (UniProt O54968).
T1 sequence (whole entry): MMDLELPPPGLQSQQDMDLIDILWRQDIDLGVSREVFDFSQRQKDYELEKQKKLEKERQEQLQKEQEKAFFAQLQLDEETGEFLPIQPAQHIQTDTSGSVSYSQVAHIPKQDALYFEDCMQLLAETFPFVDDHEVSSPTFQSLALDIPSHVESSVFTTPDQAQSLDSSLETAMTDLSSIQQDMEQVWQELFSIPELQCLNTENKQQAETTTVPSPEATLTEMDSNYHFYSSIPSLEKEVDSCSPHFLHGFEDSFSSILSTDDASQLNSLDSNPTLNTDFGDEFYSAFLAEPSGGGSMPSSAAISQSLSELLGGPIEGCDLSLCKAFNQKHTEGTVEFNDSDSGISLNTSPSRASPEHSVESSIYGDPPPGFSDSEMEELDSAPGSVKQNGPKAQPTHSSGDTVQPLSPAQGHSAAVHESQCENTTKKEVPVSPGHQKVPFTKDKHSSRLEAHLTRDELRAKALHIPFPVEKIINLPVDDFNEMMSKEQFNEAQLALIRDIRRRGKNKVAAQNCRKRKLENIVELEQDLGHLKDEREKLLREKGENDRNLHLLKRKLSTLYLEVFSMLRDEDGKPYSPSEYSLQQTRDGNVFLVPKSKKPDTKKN
In words: Induction of NRF2 activation in rat H42E cells expressing ARE8L assessed as reporter transgene activity after 24 hrs by luminescence assay. It counts as cell-based. In a few lines: (§2)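 Reporter cells (H4IIE-ARE8L) exposed 24 h to compounds at 0.5% DMSO. Cells washed in PBS, then given 150 µg/mL D-luciferin in PBS for 5 min before reading luminescence. Signal normalised to vehicle-treated cells. The concentration giving a 2-fold rise in reporter activity (CD) was taken from the concentration-response data. Mean ± S.D., n=4.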

The nature of experiment [5]: Thiol reactivity using beta-mercaptoethanol assessed as chemical shifts at 25 degC by NMR spectroscopy.
In experiment [6] the target is Kelch-like ECH-associated protein 1 (Mus musculus) (UniProt Q9Z2X8). In words: Binding affinity to recombinant mouse poly His-tagged Keap1 expressed in Escherichia coli assessed as chemical modification of Cys-273 residue incubated up to 24 hrs by LC-MS/MS analysis. Put shortly:
as §1

Experiment [7] has the same target. In words: Binding affinity to recombinant mouse poly His-tagged Keap1 expressed in Escherichia coli assessed as chemical modification of Cys-613 residue incubated up to 24 hrs by LC-MS/MS analysis. Put shortly:
as §1

A short description of experiment [8]: Thiol reactivity using N-acetyl cysteine assessed as chemical shifts at 25 degC by NMR spectroscopy.
In experiment [9] the target is Kelch-like ECH-associated protein 1 (Mus musculus) (UniProt Q9Z2X8). In words: Binding affinity to recombinant mouse poly His-tagged Keap1 expressed in Escherichia coli assessed as chemical modification of Cys-288 residue incubated up to 24 hrs by LC-MS/MS analysis. In a few lines: as §1
Experiment [10] concerns the target T1, Nuclear factor erythroid 2-related factor 2 (Rattus norvegicus). In words: Stabilization of NRF2 in rat H42E cells expressing ARE8L at 0.01 to 30 nM after 1 hr by Western blot analysis. It counts as cell-based. Put shortly:
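H4IIE-ARE8L cells exposed 1 h to the compound. Nrf2 protein accumulation detected by immunoblot. DMSO (0.5%) served as negative control and MG132 (10 μM) as positive control. Representative of n=3 independent experiments.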
In general terms: A western blot detects proteins with antibodies after separation by electrophoresis.

A short description of experiment [11]: Cytotoxicity against rat H42E cells expressing ARE8L assessed as cellular ATP level after 24 hrs by Celltiter-Glo luminescent cell viability assay. Type of experiment: cell-based. In a few lines: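 H4IIE-ARE8L rat hepatoma cells grown in DMEM with 10% FBS, glutamine, HEPES and non-essential amino acids, and exposed 24 h to compounds at 0.5% DMSO. Cellular ATP measured by CellTiter-Glo luminescence and expressed relative to vehicle. Mean ± S.D., n=4.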

Experiment [12] addresses Kelch-like ECH-associated protein 1 (Mus musculus) (UniProt Q9Z2X8). In words: Binding affinity to recombinant mouse poly His-tagged Keap1 expressed in Escherichia coli assessed as chemical modification of Cys-489 residue incubated up to 24 hrs by LC-MS/MS analysis. Put shortly:
as §1

A short description of experiment [13]: Thiol reactivity using beta-mercaptoethanol assessed as chemical shifts in presence of triethylamine at 25 degC by NMR spectroscopy.
The target of experiment [14] is T1, Nuclear factor erythroid 2-related factor 2 (Rattus norvegicus). Kind of experiment: Induction of NRF2 activation in rat H42E cells expressing ARE8L assessed as increase in reporter transgene activity after 24 hrs by luminescence assay. It counts as cell-based. Put shortly:
as §2

Experiment [15] concerns the target Kelch-like ECH-associated protein 1 (Mus musculus) (UniProt Q9Z2X8). Kind of experiment: Binding affinity to mouse V5-tagged Keap1 expressed in HEK293T cells assessed as chemical modification of Cys-273 residue at 100 uM incubated for by LC-MS/MS analysis. The settings on record: HEK-293T. It counts as cell-based. Put shortly: (§3)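 Mouse Keap1-V5 expressed ectopically in HEK293T cells; cells exposed to 100 µM compound for 1 h. Keap1-V5 immunopurified from lysates, free cysteines capped with iodoacetamide, trypsin-digested overnight at 37 °C, then LC-MS/MS. Modification frequency per cysteine from n=4 independent experiments.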

The target is the same in experiment [16]. Kind of experiment: Binding affinity to mouse V5-tagged Keap1 expressed in HEK293T cells assessed as chemical modification of Cys-288 residue at 100 uM incubated for by LC-MS/MS analysis. It counts as cell-based. The settings on record: HEK-293T. In a few lines:
as §3

For experiment [17] the target is unchanged. Kind of experiment: Binding affinity to mouse V5-tagged Keap1 expressed in HEK293T cells assessed as chemical modification of Cys-434 residue at 100 uM incubated for by LC-MS/MS analysis. It counts as cell-based. The settings on record: HEK-293T. In a few lines: as §3
Experiment [18] concerns the target Glutathione S-transferase P (Homo sapiens) (UniProt P09211). In words: Binding affinity to recombinant human poly His-tagged GSTP1 expressed in Escherichia coli assessed as chemical modification of Cys-47 residue at 1:1 compound:protein molar ratio after 24 hrs by LC-MS/MS analysis in presence of methyl 2-cyano-3,12-dioxooleana-1,9(11)-dien-28-oate. In a few lines: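 Competition format. His-tagged human GSTP1 was held on-bead at pH 8.4, 37 °C and pre-incubated 1 h with molar excesses of the competitor. The probe was then added at 1:1 molar ratio for another 24 h, with the competitor kept in the buffer. Cysteines capped with iodoacetamide, followed by tryptic digestion and LC-MS/MS of Cys-47 modification.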

Experiment [19] deals with Kelch-like ECH-associated protein 1 (Mus musculus) (UniProt Q9Z2X8). Kind of experiment: Binding affinity to mouse V5-tagged Keap1 expressed in HEK293T cells assessed as chemical modification of Cys-257 residue at 100 uM incubated for by LC-MS/MS analysis. It counts as cell-based. The settings on record: HEK-293T. Put shortly: as §3
Experiment [20] shares this target. Kind of experiment: Binding affinity to mouse V5-tagged Keap1 expressed in HEK293T cells assessed as chemical modification of Cys-489 residue at 100 uM incubated for by LC-MS/MS analysis. The settings on record: HEK-293T. Type of experiment: cell-based. In a few lines: as §3
Experiment [21] addresses Glutathione S-transferase P (Homo sapiens) (UniProt P09211). In words: Binding affinity to recombinant human poly His-tagged GSTP1 expressed in Escherichia coli assessed as chemical modification at Cys-47 at 100:1 compound:protein molar ratio after 24 hrs by LC-MS/MS analysis. Put shortly:
as §1

Glutathione S-transferase P (Homo sapiens), sequence (P09211 2-210 limits assumed): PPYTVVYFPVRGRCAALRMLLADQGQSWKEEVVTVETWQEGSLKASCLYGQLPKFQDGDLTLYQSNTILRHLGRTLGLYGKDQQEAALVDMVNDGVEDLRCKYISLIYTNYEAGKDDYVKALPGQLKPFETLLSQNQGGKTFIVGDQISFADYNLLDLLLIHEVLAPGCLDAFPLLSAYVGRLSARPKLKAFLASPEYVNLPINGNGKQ

Broadly, the IC50 is the concentration that inhibits the measured activity by half. Regarding `COC(=O)[C@]12CCC(C)(C)C[C@H]1[C@H]1C(=O)C=C3[C@@]4(C)C=C(C#N)C(=O)C(C)(C)[C@@H]4CC[C@@]3(C)[C@]1(C)CC2` [BARDOXOLONE METHYL], the outcome in experiment [1] and in [10] was Active. In addition, the outcome in experiment [2], in [3], in [6], in experiment [7], in [9] and in [12] was inactive. In [4], the CD was found to be 0.0005 µM. Further, the Activity in experiment [5] was found to be 5.85 ppm; in experiment [8] it was 5.81 ppm. Further, in [11], the half-inhibitory concentration (IC50) is 1400 nM.
For `COC(=O)[C@]12CCC(C)(C)C[C@H]1[C@H]1C(=O)C=C3[C@@]4(C)CC(C#N)C(=O)C(C)(C)[C@@H]4CC[C@@]3(C)[C@]1(C)CC2` (some centres undefined), the outcome in experiment [13] and in [5] was inactive. Besides, the CD in experiment [4] turned out to be 0.009 µM.
In the case of `COC(=O)[C@]12CCC(C)(C)C[C@H]1[C@H]1C(=O)C=C3[C@@]4(C)C=CC(=O)C(C)(C)[C@@H]4CC[C@@]3(C)[C@]1(C)CC2`, the Activity entry in experiment [14] was “Dose-dependent effect”. Also, the CD in experiment [4] stood at 0.9 µM.
With `COC(=O)[C@]12CCC(C)(C)C[C@H]1[C@H]1C(=O)C=C3[C@@]4(C)[C@H]5O[C@H]5C(=O)C(C)(C)[C@@H]4CC[C@@]3(C)[C@]1(C)CC2`, the Activity result in experiment [14] was “Dose-dependent effect”. Moreover, the CD in [4] is 15.4 µM.
Regarding `COC(=O)[C@]12CCC(C)(C)C[C@H]1[C@H]1C(=O)C=C3[C@@]4(C)[C@H]5O[C@@]5(C#N)C(=O)C(C)(C)[C@@H]4CC[C@@]3(C)[C@]1(C)CC2`, the Activity in [13] is 5.15 ppm; in experiment [2], “Dose-dependent effect”; in [3], “Dose-dependent effect”; in experiment [6], “Dose-dependent effect”; in [7] it was “Dose-dependent effect”; in [9] it was “Dose-dependent effect”. In addition, the Activity entry in experiment [12] is “Dose-dependent effect”. Further, the result in experiment [15], in experiment [16], in experiment [17], in experiment [19], in [20] and in experiment [21] was Active. Moreover, the CD in [4] worked out at 0.002 µM. The result in [5], in experiment [18] and in [8] was inactive. Further, in experiment [11], the half-maximal inhibitory concentration (IC50) worked out at 4300 nM.
For `COC(=O)[C@]12CCC(C)(C)C[C@H]1[C@H]1C(=O)C=C3[C@@]4(C)CCC(=O)C(C)(C)[C@@H]4CC[C@@]3(C)[C@]1(C)CC2`, in experiment [4], the CD worked out at 1.2 µM.
Same read-out and setting: in the case of `COC(=O)[C@]12CCC(C)(C)C[C@H]1[C@H]1C(=O)C=C3[C@@]4(C)CC[C@H](OC(C)=O)C(C)(C)[C@@H]4CC[C@@]3(C)[C@]1(C)CC2` it was 17.6 µM.
